Experiment [1] has as its system Bacillus spizizenii. Description: Antibacterial activity against Bacillus subtilis ATCC 6633 assessed as growth inhibition after 18 to 24 hrs by microdilution assay. It is filed as functional. Put shortly:
(§1)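 Broth microdilution MIC in LB medium at pH 7.2. Compounds came from DMSO stocks and were serially diluted from 1000 to 7.8 (final). Inoculum was mid-log cells diluted to OD600 0.004 (about 5 × 10^5 CFU/mL). Plates were incubated at 37 °C for 18–24 h. MIC was the last dilution without visible turbidity. Controls were DMSO solvent, medium ± antibiotic, and ampicillin.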
(In general: Dilution methods test growth across graded concentrations, often in twofold steps.)

In experiment [2] the test system is Staphylococcus aureus. Description: Antibacterial activity against Staphylococcus aureus ATCC 25923 assessed as growth inhibition after 18 to 24 hrs by microdilution assay. Format: functional. Summed up:
as §1

Experiment [3] deals with Klebsiella pneumoniae. Put plainly: Antibacterial activity against Klebsiella pneumoniae ATCC 13883 assessed as growth inhibition after 18 to 24 hrs by microdilution assay. Format: functional. Summed up:
as §1

Experiment [4] in a line: Antioxidant activity assessed as trolox equivalent of ferric ion reducing activity using fe2+-TPTZ at 1 mg/ml after 20 mins by FRAP assay. It is filed as functional. Summed up: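 Sample at 1 mg/mL was mixed with reagent, kept 20 min at room temperature, and read at 595 nm against a water blank. Triplicates were corrected for reagent and sample blanks. TEAC came from a five-point Trolox calibration curve.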

Experiment [5] concerns Enterococcus faecalis. Put plainly: Antibacterial activity against Enterococcus faecalis ATCC 29212 assessed as growth inhibition after 18 to 24 hrs by microdilution assay. It is filed as functional. Put shortly: as §1
The subject of experiment [6] is Proteus vulgaris. Description: Antibacterial activity against Proteus vulgaris ATCC 13315 assessed as growth inhibition after 18 to 24 hrs by microdilution assay. It is filed as functional. Put shortly:
as §1

In experiment [7] the test system is Radical scavenging activity. Put plainly: Antioxidant activity assessed as DPPH radical scavenging activity after 50 mins. Format: functional. Put shortly:
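DPPH• in methanol was mixed 1:1 with sample at five final concentrations (6.25–100.00), vortexed, and kept 50 min at room temperature. Absorbance was read at 517 nm and plotted against concentration, with reagent-blank and solvent controls. SC50 was read from the graph as the concentration halving the initial DPPH•.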

The subject of experiment [8] is Pseudomonas aeruginosa. Description: Antibacterial activity against Pseudomonas aeruginosa ATCC 27853 assessed as growth inhibition after 18 to 24 hrs by microdilution assay. It is filed as functional. Put shortly: as §1
The test system of experiment [9] is Staphylococcus aureus. Description: Antibacterial activity against Staphylococcus aureus ATCC 25923 assessed as growth inhibition at 100 ug/mL after 18 to 24 hrs by microdilution assay. It is filed as functional, organism-based.
Experiment [10] concerns Bacillus spizizenii. Put plainly: Antibacterial activity against Bacillus subtilis ATCC 6633 assessed as growth inhibition at 100 ug/mL after 18 to 24 hrs by microdilution assay. Format: functional.
Experiment [11] relates to Proteus vulgaris. Description: Antibacterial activity against Proteus vulgaris ATCC 13315 assessed as growth inhibition at 100 ug/mL after 18 to 24 hrs by microdilution assay. Format: functional, organism-based.
Experiment [12] deals with Pseudomonas aeruginosa. Description: Antibacterial activity against Pseudomonas aeruginosa ATCC 27853 assessed as growth inhibition at 100 ug/mL after 18 to 24 hrs by microdilution assay. Format: functional, organism-based.
For experiment [13], the system named is Klebsiella pneumoniae. Description: Antibacterial activity against Klebsiella pneumoniae ATCC 13883 assessed as growth inhibition at 100 ug/mL after 18 to 24 hrs by microdilution assay. It is filed as functional, organism-based.
Experiment [14] has as its system Enterococcus faecalis. Put plainly: Antibacterial activity against Enterococcus faecalis ATCC 29212 assessed as growth inhibition at 100 ug/mL after 18 to 24 hrs by microdilution assay. It is filed as functional, organism-based.

Molecules are shown by their SMILES. Calls of active or inactive are those of the source. The rule behind the calls is not given here.

For `CCCCCCn1c(-c2cc[n+](CCCCCC)cc2)cc(=O)c2ccccc21.[Br-]`, the minimum inhibitory concentration (MIC) (usually the least concentration at which growth counts as inhibited) in the experiment on Bacillus spizizenii [1] was 31.2 µg/mL; in the experiment with Staphylococcus aureus [2] it was 7.8 µg/mL; with Klebsiella pneumoniae [3] it was 15.6 µg/mL; in the experiment with Enterococcus faecalis [5], 31.2 µg/mL; in the experiment with Proteus vulgaris [6] it was 62.5 µg/mL; with Pseudomonas aeruginosa [8] it was 7.8 µg/mL. Also, the Activity in experiment [4] was 141 equiv. Besides, the SC50 in [7] came to 56 µg/mL.
On to `CCCCCCCCCCCCCCCn1c(-c2cc[n+](CCCCCCCCCCCCCCC)cc2)cc(=O)c2ccccc21.[Br-]`, for which the MIC in the experiment on Bacillus spizizenii [1] came out at 500 µg/mL; with Staphylococcus aureus [2], 500 µg/mL; with Klebsiella pneumoniae [3], 250 µg/mL; with Enterococcus faecalis [5], 250 µg/mL; in the experiment on Proteus vulgaris [6] it was 500 µg/mL; in the experiment on Pseudomonas aeruginosa [8] it was 500 µg/mL. Besides, the Activity in experiment [4] came to 66 equiv. Further, the SC50 in experiment [7] came to 133 µg/mL.
As for `Nc1ccccc1C(=O)/C=C/c1ccncc1`, in experiment [4], the Activity came to 43 equiv. Moreover, the SC50 in experiment [7] amounted to 130 µg/mL.
As to `CCCCCCCn1c(-c2cc[n+](CCCCCCC)cc2)cc(=O)c2ccccc21.[Br-]`, the MIC was determined as 62.5 µg/mL with Bacillus spizizenii [1]; 31.2 µg/mL in the experiment with Staphylococcus aureus [2]; 62.5 µg/mL in the experiment on Klebsiella pneumoniae [3]; 62.5 µg/mL with Enterococcus faecalis [5]; 125 µg/mL with Proteus vulgaris [6]; 62.5 µg/mL with Pseudomonas aeruginosa [8]. The Activity in [4] came to 59 equiv. The SC50 in experiment [7] stood at 56 µg/mL.
Turning to `CCCCCCCCCCn1c(-c2cc[n+](CCCCCCCCCC)cc2)cc(=O)c2ccccc21.[Br-]`, the MIC was determined as 62.5 µg/mL in the experiment on Bacillus spizizenii [1]; 62.5 µg/mL in the experiment with Staphylococcus aureus [2]; 62.5 µg/mL with Klebsiella pneumoniae [3]; 125 µg/mL in the experiment on Enterococcus faecalis [5]; 62.5 µg/mL with Proteus vulgaris [6]; 31.2 µg/mL in the experiment on Pseudomonas aeruginosa [8]. Besides, the Activity in [4] was determined as 40 equiv. Further, the SC50 in experiment [7] is 78 µg/mL.
Regarding `CC1(C)S[C@@H]2[C@H](NC(=O)[C@H](N)c3ccccc3)C(=O)N2[C@H]1C(=O)O`, the “growth inhibition (GI)” value in the experiment with Staphylococcus aureus [9], in the experiment on Bacillus spizizenii [10], in the experiment with Proteus vulgaris [11], in the experiment with Pseudomonas aeruginosa [12], in the experiment with Klebsiella pneumoniae [13] and in the experiment on Enterococcus faecalis [14] was “Active” each time.
`CCCCCCCCCn1c(-c2cc[n+](CCCCCCCCC)cc2)cc(=O)c2ccccc21.[Br-]`: the MIC was determined as 62.5 µg/mL in the experiment with Bacillus spizizenii [1]; 31.2 µg/mL in the experiment on Staphylococcus aureus [2]; 31.2 µg/mL with Klebsiella pneumoniae [3]; 62.5 µg/mL in the experiment on Enterococcus faecalis [5]; 31.2 µg/mL in the experiment on Proteus vulgaris [6]; 62.5 µg/mL in the experiment on Pseudomonas aeruginosa [8]. Also, the Activity in experiment [4] amounted to 59 equiv. For the same compound, the SC50 in [7] was found to be 55 µg/mL.
As to `CCCCCn1c(-c2cc[n+](CCCCC)cc2)cc(=O)c2ccccc21.[Br-]`, the MIC in the experiment on Bacillus spizizenii [1] came out at 62.5 µg/mL; in the experiment with Staphylococcus aureus [2], 15.6 µg/mL; with Klebsiella pneumoniae [3], 31.2 µg/mL; in the experiment with Enterococcus faecalis [5], 62.5 µg/mL; in the experiment with Proteus vulgaris [6], 62.5 µg/mL; in the experiment with Pseudomonas aeruginosa [8], 15.6 µg/mL. The Activity in [4] amounted to 94 equiv. Further, in experiment [7], the SC50 is 112 µg/mL.
For `CCCCCCCCCCCCCCn1c(-c2cc[n+](CCCCCCCCCCCCCC)cc2)cc(=O)c2ccccc21.[Br-]`, the MIC in the experiment on Bacillus spizizenii [1] worked out at 500 µg/mL; in the experiment with Staphylococcus aureus [2], 500 µg/mL; in the experiment on Klebsiella pneumoniae [3], 500 µg/mL; in the experiment with Enterococcus faecalis [5] it was 250 µg/mL; in the experiment on Proteus vulgaris [6], 500 µg/mL; in the experiment with Pseudomonas aeruginosa [8], 500 µg/mL. In experiment [4], the Activity was determined as 14 equiv. Further, the SC50 in experiment [7] worked out at 72 µg/mL.
Regarding `CCCCCCCCn1c(-c2cc[n+](CCCCCCCC)cc2)cc(=O)c2ccccc21.[Br-]`, the minimum inhibitory concentration (MIC) in the experiment on Bacillus spizizenii [1] turned out to be 31.2 µg/mL; in the experiment on Staphylococcus aureus [2], 15.6 µg/mL; in the experiment on Klebsiella pneumoniae [3], 31.2 µg/mL; in the experiment on Enterococcus faecalis [5] it was 62.5 µg/mL; with Proteus vulgaris [6], 31.2 µg/mL; in the experiment on Pseudomonas aeruginosa [8], 31.2 µg/mL. Also, the Activity in experiment [4] was 59 equiv. Besides, in experiment [7], the SC50 was 85 µg/mL.
As for `O=c1cc(-c2ccncc2)[nH]c2ccccc12`, the Activity in [4] came to 46 equiv. Also, the SC50 in experiment [7] amounted to 133 µg/mL.
Take `CCCCCCCCCCCCCn1c(-c2cc[n+](CCCCCCCCCCCCC)cc2)cc(=O)c2ccccc21.[Br-]`: the MIC in the experiment with Bacillus spizizenii [1], with Staphylococcus aureus [2], in the experiment on Klebsiella pneumoniae [3], in the experiment on Enterococcus faecalis [5], in the experiment on Proteus vulgaris [6] and in the experiment with Pseudomonas aeruginosa [8] was 250 µg/mL in each case. Also, in experiment [4], the Activity worked out at 53 equiv. For the same compound, in experiment [7], the SC50 stood at 45 µg/mL.
As to `CCCCCCCCCCCn1c(-c2cc[n+](CCCCCCCCCCC)cc2)cc(=O)c2ccccc21.[Br-]`, the minimum inhibitory concentration (MIC) was 125 µg/mL with Bacillus spizizenii [1]; 62.5 µg/mL in the experiment on Staphylococcus aureus [2]; 125 µg/mL in the experiment with Klebsiella pneumoniae [3]; 125 µg/mL in the experiment with Enterococcus faecalis [5]; 31.2 µg/mL in the experiment on Proteus vulgaris [6]; 62.5 µg/mL in the experiment with Pseudomonas aeruginosa [8]. The Activity in experiment [4] was found to be 44 equiv. Moreover, the SC50 in experiment [7] worked out at 72 µg/mL.
On to `CCCCCCCCCCCCn1c(-c2cc[n+](CCCCCCCCCCCC)cc2)cc(=O)c2ccccc21.[Br-]`, for which the MIC with Bacillus spizizenii [1] is 250 µg/mL; with Staphylococcus aureus [2], 125 µg/mL; with Klebsiella pneumoniae [3], 125 µg/mL; in the experiment with Enterococcus faecalis [5], 125 µg/mL; in the experiment on Proteus vulgaris [6], 125 µg/mL; in the experiment on Pseudomonas aeruginosa [8], 125 µg/mL. In addition, in experiment [4], the Activity turned out to be 39 equiv. For the same compound, in [7], the SC50 amounted to 82 µg/mL.

(Values after ChEMBL document CHEMBL2434866, “Synthesis, antibacterial and antioxidant activities of new 1-alkyl-4-(1-alkyl-4-oxo-1,4-dihydroquinolin-2-yl)pyridinium bromides” (2013).)
